Test results from ChEMBL document CHEMBL4813978 (Bioorg Med Chem Lett, 2021).

Key:
[1] = target: Muscarinic acetylcholine receptor M3 (Homo sapiens, UniProt P20309); experiment: Agonist activity at muscarinic M3 receptor (unknown origin) expressed in CHO cells; assay type: functional, cell-based
[2] = Glutathione reactivity of compound assessed as compound-dGSH conjugate formation incubated by fluorescence detector; assay type: physicochemical
Outline: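 Test compounds incubated with dansyl-glutathione (dGSH) and a human hepatocyte microsome fraction. The test compound–dGSH conjugate was quantified by fluorescence detection and reported as μmol/L.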

[3] = target: T1, Muscarinic acetylcholine receptor M1 (Homo sapiens, UniProt P11229); experiment: Agonist activity at muscarinic M1 receptor (unknown origin) expressed in CHO cells; assay type: functional, cell-based
T1 sequence (P11229 whole entry): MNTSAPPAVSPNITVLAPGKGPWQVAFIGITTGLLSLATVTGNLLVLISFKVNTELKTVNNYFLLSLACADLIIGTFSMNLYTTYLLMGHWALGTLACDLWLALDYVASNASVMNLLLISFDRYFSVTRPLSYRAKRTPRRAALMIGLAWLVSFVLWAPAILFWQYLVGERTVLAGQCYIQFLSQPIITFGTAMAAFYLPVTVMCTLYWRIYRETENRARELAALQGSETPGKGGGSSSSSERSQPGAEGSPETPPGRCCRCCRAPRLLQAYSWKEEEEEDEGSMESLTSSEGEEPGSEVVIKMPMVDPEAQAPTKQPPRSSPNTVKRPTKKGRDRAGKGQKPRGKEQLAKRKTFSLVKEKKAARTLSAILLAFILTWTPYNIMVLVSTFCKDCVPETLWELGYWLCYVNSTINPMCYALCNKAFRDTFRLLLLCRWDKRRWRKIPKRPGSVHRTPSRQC

[4] = target: T2, Muscarinic acetylcholine receptor M4 (Homo sapiens, UniProt P08173); experiment: Agonist activity at muscarinic M4 receptor (unknown origin) expressed in CHO cells; assay type: functional, cell-based
T2 sequence (P08173 whole entry): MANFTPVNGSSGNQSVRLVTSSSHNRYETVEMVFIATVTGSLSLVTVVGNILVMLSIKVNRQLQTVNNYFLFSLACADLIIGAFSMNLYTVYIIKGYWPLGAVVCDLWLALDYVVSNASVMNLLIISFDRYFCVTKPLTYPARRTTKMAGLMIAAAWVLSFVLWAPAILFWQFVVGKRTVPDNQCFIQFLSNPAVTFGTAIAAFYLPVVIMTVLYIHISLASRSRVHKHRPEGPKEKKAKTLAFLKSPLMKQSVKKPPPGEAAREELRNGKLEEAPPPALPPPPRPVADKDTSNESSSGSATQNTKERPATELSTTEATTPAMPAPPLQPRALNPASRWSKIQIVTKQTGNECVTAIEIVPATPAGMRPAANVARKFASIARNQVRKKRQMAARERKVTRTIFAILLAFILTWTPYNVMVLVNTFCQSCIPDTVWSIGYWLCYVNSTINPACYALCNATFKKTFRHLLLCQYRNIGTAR
Outline: (§1)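 Agonist-mode EC50 with Emax. Emax given as mean ± SE of two or more experiments.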

[5] = target: T3, Muscarinic acetylcholine receptor M2 (Homo sapiens, UniProt P08172); experiment: Agonist activity at muscarinic M2 receptor (unknown origin) expressed in CHO cells; assay type: functional, cell-based; outline: as §1
T3 sequence (P08172 whole entry): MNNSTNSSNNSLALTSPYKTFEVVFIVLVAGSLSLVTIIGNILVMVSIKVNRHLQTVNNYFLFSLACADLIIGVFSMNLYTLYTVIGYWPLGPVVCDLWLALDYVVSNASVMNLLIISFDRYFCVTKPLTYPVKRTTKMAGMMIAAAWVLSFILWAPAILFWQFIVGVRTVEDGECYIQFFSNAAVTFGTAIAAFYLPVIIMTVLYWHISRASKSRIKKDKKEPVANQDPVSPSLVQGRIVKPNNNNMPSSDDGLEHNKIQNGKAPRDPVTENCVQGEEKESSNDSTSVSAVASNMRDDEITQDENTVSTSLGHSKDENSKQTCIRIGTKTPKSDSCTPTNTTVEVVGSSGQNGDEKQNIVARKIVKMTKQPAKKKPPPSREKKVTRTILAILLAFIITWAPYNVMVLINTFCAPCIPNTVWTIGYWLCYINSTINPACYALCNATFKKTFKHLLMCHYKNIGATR

[6] = target: D(1A) dopamine receptor (Homo sapiens, UniProt P21728); experiment: Antagonist activity at human D1 receptor expressed in CHO cells assessed as inhibition of dopamine-induced calcium accumulation; assay type: functional, cell-based
[7] = target: D(2) dopamine receptor (Homo sapiens, UniProt P14416); experiment: Antagonist activity at human D2 receptor expressed in CHO cells assessed as inhibition of dopamine-induced calcium accumulation; assay type: functional, cell-based
[8] = Drug concentration in po dosed mouse brain measured after 1 hr; assay type: ADME, organism-based; conditions: read-out: Drug uptake
[9] = Drug concentration in po dosed mouse plasma measured after 1 hr; assay type: ADME, organism-based
[10] = Ratio of drug level in brain to plasma in po dosed mouse after 1 hr; assay type: ADME, organism-based; conditions: read-out: BPR

Chain of D(2) dopamine receptor (P14416 whole entry): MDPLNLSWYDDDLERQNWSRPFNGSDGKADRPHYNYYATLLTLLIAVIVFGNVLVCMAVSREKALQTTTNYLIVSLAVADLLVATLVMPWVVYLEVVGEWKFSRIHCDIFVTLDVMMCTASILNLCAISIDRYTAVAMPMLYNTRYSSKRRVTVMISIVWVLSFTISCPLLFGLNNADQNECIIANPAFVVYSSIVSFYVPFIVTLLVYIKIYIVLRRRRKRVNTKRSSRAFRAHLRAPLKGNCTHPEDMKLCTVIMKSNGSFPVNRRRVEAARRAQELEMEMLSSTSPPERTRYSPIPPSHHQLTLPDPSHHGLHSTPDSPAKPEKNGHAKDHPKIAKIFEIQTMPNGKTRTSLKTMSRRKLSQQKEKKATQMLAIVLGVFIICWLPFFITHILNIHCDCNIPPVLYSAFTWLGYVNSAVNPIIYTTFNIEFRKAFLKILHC
Chain of D(1A) dopamine receptor (P21728 whole entry): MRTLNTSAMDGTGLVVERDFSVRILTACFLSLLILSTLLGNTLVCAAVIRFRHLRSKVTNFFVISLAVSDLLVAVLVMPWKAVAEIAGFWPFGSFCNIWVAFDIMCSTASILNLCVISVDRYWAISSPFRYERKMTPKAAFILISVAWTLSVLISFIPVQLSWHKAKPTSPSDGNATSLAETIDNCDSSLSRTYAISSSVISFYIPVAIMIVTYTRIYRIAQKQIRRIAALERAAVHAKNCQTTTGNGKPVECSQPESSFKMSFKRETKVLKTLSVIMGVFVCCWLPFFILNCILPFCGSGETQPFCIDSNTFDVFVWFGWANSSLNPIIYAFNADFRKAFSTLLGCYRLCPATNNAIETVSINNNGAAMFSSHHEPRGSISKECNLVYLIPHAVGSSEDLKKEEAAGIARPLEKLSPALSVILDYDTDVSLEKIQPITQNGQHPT
Chain of Muscarinic acetylcholine receptor M3 (P20309 whole entry): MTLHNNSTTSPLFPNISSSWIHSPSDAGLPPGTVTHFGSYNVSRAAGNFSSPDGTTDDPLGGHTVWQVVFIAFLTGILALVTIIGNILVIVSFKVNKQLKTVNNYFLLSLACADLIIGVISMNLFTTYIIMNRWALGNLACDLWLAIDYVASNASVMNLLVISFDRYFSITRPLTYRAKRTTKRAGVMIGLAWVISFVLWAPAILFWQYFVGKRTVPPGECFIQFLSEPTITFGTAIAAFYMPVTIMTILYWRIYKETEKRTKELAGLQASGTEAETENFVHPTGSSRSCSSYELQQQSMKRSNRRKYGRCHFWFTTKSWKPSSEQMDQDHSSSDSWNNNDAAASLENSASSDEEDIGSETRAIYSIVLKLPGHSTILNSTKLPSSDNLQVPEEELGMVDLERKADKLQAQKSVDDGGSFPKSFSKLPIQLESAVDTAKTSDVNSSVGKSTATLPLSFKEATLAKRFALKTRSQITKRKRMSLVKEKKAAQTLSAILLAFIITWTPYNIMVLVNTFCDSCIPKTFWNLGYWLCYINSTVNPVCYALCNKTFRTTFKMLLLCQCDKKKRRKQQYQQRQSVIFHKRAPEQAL

EC50 [1] [µM] | EC50 [5] [µM] | Ki [6] [µM] | concentration at 1 h [9] [nM] | Kp at 1 h [10] | SMILES | Activity [2] [µmol/L] | EC50 [3] [µM] | EC50 [4] [µM] | Ki [7] [µM] | concentration at 1 h [8] [nM]
0.64 | > 10 | – | – | – | CN1CC=C(C2=Nc3cc(Cl)ccc3Nc3ccccc32)CC1 | 0.21 | 0.35 | > 10 | – | –
– | – | – | – | – | CCc1ccc2c(c1)C(C1=C[C@H](C)N(C)CC1)=Nc1cc(Cl)ccc1N2 | – | > 10 | – | – | –
– | – | – | – | – | Cc1ccc2c(c1)N=C(C1=C[C@H](C)N(C)CC1)c1cc(F)ccc1N2 | – | > 10 | – | – | –
> 10 | > 10 | 0.035 | – | – | CN1CC=C(C2=Nc3cc(Cl)ccc3Nc3ccc(F)cc32)CC1 | 0.3 | 4.7 | > 10 | 0.41 | –
– | – | – | – | – | CCN1CC=C(C2=Nc3cc(Cl)ccc3Nc3ccc(F)cc32)CC1 | 0.27 | > 10 | > 10 | 0.34 | –
– | – | – | – | – | COc1ccc2c(c1)C(C1=CCN(C)CC1)=Nc1cc(C)ccc1N2 | 0.07 | > 10 | > 10 | 0.329 | –
– | – | – | – | – | CCc1ccc2c(c1)C(C1=CCN(C)CC1)=Nc1cc(C)ccc1N2 | – | > 10 | > 10 | – | –
> 10 | > 10 | – | 360 | 5.2 | Cc1ccc2c(c1)N=C(C1=CCN(C)CC1)c1cc(F)ccc1N2 | – | 0.31 | > 10 | – | 1840
– | – | – | – | – | CN1CC=C(C2=Nc3cc(F)ccc3Nc3ccc(Cl)cc32)CC1 | – | > 10 | > 10 | 0.108 | –
– | – | – | – | – | CC(C)N1CC=C(C2=Nc3cc(Cl)ccc3Nc3ccc(F)cc32)CC1 | 0.29 | > 10 | > 10 | – | –
– | – | – | – | – | CN1CCN(C2=Nc3cc(Cl)ccc3Nc3ccccc32)CC1 [CLOZAPINE] | 7.5 | – | – | – | –
0.67 | > 10 | 0.08 | – | – | Clc1ccc2c(c1)N=C(N1CCNCC1)c1ccccc1N2 [N-DESMETHYLCLOZAPINE] | – | 0.048 | – | 0.489 | –

SMILES | EC50 [1] [µM] | EC50 [5] [µM] | Ki [6] [µM] | concentration at 1 h [9] [nM] | Kp at 1 h [10] | Activity [2] [µmol/L] | EC50 [3] [µM] | EC50 [4] [µM] | Ki [7] [µM] | concentration at 1 h [8] [nM]
Fc1ccc2c(c1)C(C1=CCNCC1)=Nc1cc(Cl)ccc1N2 | > 10 | > 10 | – | – | – | – | > 10 | > 10 | – | –
Cc1ccc2c(c1)N=C(C1=CCNCC1)c1cc(F)ccc1N2 | > 10 | > 10 | – | – | – | – | > 10 | > 10 | – | 63
Cc1ccc2c(c1)N=C(C1=CCN(C)CC1)c1cc(C)ccc1N2 | – | – | 0.057 | – | – | 0.22 | > 10 | > 10 | 0.694 | –
